Measured values reported in ChEMBL document CHEMBL5724801, “EUbOPEN Chemogenomics Library - Multiplex” (2024).
Several values for one entry are separate records, joined by “and”; a condition that tells them apart may be missing. Equal entries are not always repeated.

How the values were obtained:
Fibroblast = experiment: Multiplex assay against human fibroblast; assay type: toxicity, cell-based
How it was run: (§1)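 Imaging took place on a CQ1 microscope at 37°C and 5% CO2 once compound had been added to live cells stained at seeding with Hoechst33342, BioTracker Green Microtubule Cytoskeleton Dye, MitoTracker Red and Annexin V Alexa Fluor 680. CellPathfinder machine-learning gating classed cells as Hoechst high-intensity objects or normal cells, classed normal cells as having healthy, pyknosed or fragmented nuclei, and classed pyknosed cells as mitotic or apoptotic. Tubulin, mitochondrial-mass and membrane-permeability phenotypes are per cents of the healthy-nucleus cells.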

HEK-293T = experiment: Multiplex assay against HEK293T; assay type: toxicity, cell-based; conditions: human; how it was run: as §1
[1] = 12 h, 1 µM, compound concentration 1 uM
[2] = 12 h, 10 µM, compound concentration 10 uM
[3] = 24 h, 1 µM, compound concentration 1 uM
[4] = 24 h, 10 µM, compound concentration 10 uM
[5] = 48 h, 1 µM, compound concentration 1 uM
[6] = 48 h, 10 µM, compound concentration 10 uM

Question: What does the source list for `CCc1cc2cc(NS(=O)(=O)c3ccc(C#N)cc3)ccc2n(CC)c1=O`?
Answer: Population Apoptotic (%) (Fibroblast; [1]): 42%; Population Fragmented Nuclei (%) (Fibroblast; [1]): 16% and 27%; Population Healthy Nuclei (%) (Fibroblast; [1]): 64% and 40%; Population Hoechst High Intensity Objects (%) (Fibroblast; [1]): 1% and 6%; Population Membrane Permeable-Phenotype (%) (Fibroblast; [1]): 1% and 9%; Population Mitochondria Different-Phenotype (%) (Fibroblast; [1]): 3% and 7%; Population Mitotic Cells (%) (Fibroblast; [1]): 57%; Population Normal (%) (Fibroblast; [1]): 98% and 93%; Population Pyknosed Nuclei (%) (Fibroblast; [1]): 18% and 32%; Population Tubulin-Different-Phenotype (%) (Fibroblast; [1]): 24% and 39%; Total Cell Count (Fibroblast; [1]): 157 and 173; Population Apoptotic (%) (Fibroblast; [2]): 42% and 18%; Population Fragmented Nuclei (%) (Fibroblast; [2]): 18% and 19%; Population Healthy Nuclei (%) (Fibroblast; [2]): 54% and 43%; Population Hoechst High Intensity Objects (%) (Fibroblast; [2]): 1% and 5%; Population Mitochondria Different-Phenotype (%) (Fibroblast; [2]): 5% and 6%; Population Mitotic Cells (%) (Fibroblast; [2]): 57% and 81%; Population Normal (%) (Fibroblast; [2]): 98% and 94%; Population Pyknosed Nuclei (%) (Fibroblast; [2]): 26% and 37%; Population Tubulin-Different-Phenotype (%) (Fibroblast; [2]): 65% and 74%; Total Cell Count (Fibroblast; [2]): 133 and 153; Population Apoptotic (%) (Fibroblast; [3]): 53% and 43%; Population Fragmented Nuclei (%) (Fibroblast; [3]): 19% and 26%; Population Healthy Nuclei (%) (Fibroblast; [3]): 63% and 48%; Population Hoechst High Intensity Objects (%) (Fibroblast; [3]): 5% and 6%; Population Membrane Permeable-Phenotype (%) (Fibroblast; [3]): 1% and 9%; Population Mitochondria Different-Phenotype (%) (Fibroblast; [3]): 4% and 8%; Population Mitotic Cells (%) (Fibroblast; [3]): 46% and 56%; Population Normal (%) (Fibroblast; [3]): 94% and 93%; Population Pyknosed Nuclei (%) (Fibroblast; [3]): 17% and 25%; Population Tubulin-Different-Phenotype (%) (Fibroblast; [3]): 26% and 51%; Total Cell Count (Fibroblast; [3]): 157 and 164; Population Apoptotic (%) (Fibroblast; [4]): 50% and 32%; Population Fragmented Nuclei (%) (Fibroblast; [4]): 19% and 22%; Population Healthy Nuclei (%) (Fibroblast; [4]): 58% and 38%; Population Hoechst High Intensity Objects (%) (Fibroblast; [4]): 2% and 9%; Population Membrane Permeable-Phenotype (%) (Fibroblast; [4]): 1% and 6%; Population Mitochondria Different-Phenotype (%) (Fibroblast; [4]): 6% and 12%; Population Mitotic Cells (%) (Fibroblast; [4]): 50% and 67%; Population Normal (%) (Fibroblast; [4]): 97% and 90%; Population Pyknosed Nuclei (%) (Fibroblast; [4]): 22% and 39%; Population Tubulin-Different-Phenotype (%) (Fibroblast; [4]): 59% and 72%; Total Cell Count (Fibroblast; [4]): 130 and 145; Population Apoptotic (%) (Fibroblast; [5]): 52% and 37%; Population Fragmented Nuclei (%) (Fibroblast; [5]): 24% and 33%; Population Healthy Nuclei (%) (Fibroblast; [5]): 59% and 50%; Population Hoechst High Intensity Objects (%) (Fibroblast; [5]): 3% and 5%; Population Membrane Permeable-Phenotype (%) (Fibroblast; [5]): 0% and 12%; Population Mitochondria Different-Phenotype (%) (Fibroblast; [5]): 4% and 8%; Population Mitotic Cells (%) (Fibroblast; [5]): 47% and 62%; Population Normal (%) (Fibroblast; [5]): 96% and 94%; Population Pyknosed Nuclei (%) (Fibroblast; [5]): 15% and 16%; Population Tubulin-Different-Phenotype (%) (Fibroblast; [5]): 27% and 60%; Total Cell Count (Fibroblast; [5]): 150 and 156; Population Apoptotic (%) (Fibroblast; [6]): 60%; Population Fragmented Nuclei (%) (Fibroblast; [6]): 17% and 30%; Population Healthy Nuclei (%) (Fibroblast; [6]): 62% and 48%; Population Hoechst High Intensity Objects (%) (Fibroblast; [6]): 1% and 7%; Population Mitochondria Different-Phenotype (%) (Fibroblast; [6]): 12% and 7%; Population Mitotic Cells (%) (Fibroblast; [6]): 40% and 39%; Population Normal (%) (Fibroblast; [6]): 98% and 92%; Population Pyknosed Nuclei (%) (Fibroblast; [6]): 19% and 20%; Population Tubulin-Different-Phenotype (%) (Fibroblast; [6]): 61% and 69%; Total Cell Count (Fibroblast; [6]): 129 and 145; Population Apoptotic (%) (HEK-293T; [1]): 43% and 40%; Population Fragmented Nuclei (%) (HEK-293T; [1]): 8% and 7%; Population Healthy Nuclei (%) (HEK-293T; [1]): 78%; Population Hoechst High Intensity Objects (%) (HEK-293T; [1]): 9% and 7%; Population Membrane Permeable-Phenotype (%) (HEK-293T; [1]): 0%; Population Mitochondria Different-Phenotype (%) (HEK-293T; [1]): 37% and 64%; Population Mitotic Cells (%) (HEK-293T; [1]): 56% and 59%; Population Normal (%) (HEK-293T; [1]): 90% and 92%; Population Pyknosed Nuclei (%) (HEK-293T; [1]): 12% and 14%; Population Tubulin-Different-Phenotype (%) (HEK-293T; [1]): 28% and 29%; Total Cell Count (HEK-293T; [1]): 411 and 338; Population Apoptotic (%) (HEK-293T; [2]): 38% and 65%; Population Fragmented Nuclei (%) (HEK-293T; [2]): 7% and 6%; Population Healthy Nuclei (%) (HEK-293T; [2]): 80% and 69%; Population Hoechst High Intensity Objects (%) (HEK-293T; [2]): 7% and 16%; Population Membrane Permeable-Phenotype (%) (HEK-293T; [2]): 0%; Population Mitochondria Different-Phenotype (%) (HEK-293T; [2]): 47% and 71%; Population Mitotic Cells (%) (HEK-293T; [2]): 61% and 34%; Population Normal (%) (HEK-293T; [2]): 92% and 83%; Population Pyknosed Nuclei (%) (HEK-293T; [2]): 12% and 23%; Population Tubulin-Different-Phenotype (%) (HEK-293T; [2]): 48% and 41%; Total Cell Count (HEK-293T; [2]): 404 and 291; Population Apoptotic (%) (HEK-293T; [3]): 29% and 43%; Population Fragmented Nuclei (%) (HEK-293T; [3]): 8% and 7%; Population Healthy Nuclei (%) (HEK-293T; [3]): 80% and 84%; Population Hoechst High Intensity Objects (%) (HEK-293T; [3]): 5%; Population Membrane Permeable-Phenotype (%) (HEK-293T; [3]): 1% and 0%; Population Mitochondria Different-Phenotype (%) (HEK-293T; [3]): 19% and 44%; Population Mitotic Cells (%) (HEK-293T; [3]): 70% and 56%; Population Normal (%) (HEK-293T; [3]): 94%; Population Pyknosed Nuclei (%) (HEK-293T; [3]): 11% and 7%; Population Tubulin-Different-Phenotype (%) (HEK-293T; [3]): 18% and 22%; Total Cell Count (HEK-293T; [3]): 510 and 403
